Measured values: ChEMBL document CHEMBL3808334, “Synthesis and in vitro evaluation of novel triazine analogues as anticancer agents and their interaction studies with bovine serum albumin” (Eur J Med Chem, 2016)

Assays:
Assay type in all cases: functional
[1] = Growth inhibition of human Caki1 cells assessed as cell growth at 10^-8 M incubated for 48 hrs by sulforhodamine B assay; conditions: CAKI-1, 48 h, read-out: Activity
Summary of the method: (§1)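 Cells seeded at 5,000–40,000/well according to doubling time and preincubated 24 h at 37 °C, 5% CO2. Time-zero plates were TCA-fixed. DMSO concentrate was diluted in medium with 50 µg/ml gentamicin to give five concentrations (10-fold or ½ log steps), then exposed 48 h. Cells were TCA-fixed, stained with 0.4% SRB and read at 515 nm. Percent growth was taken against time-zero and control; GI50, TGI and LC50 derived.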

HT-29 [2] = assay: Growth inhibition of human HT-29 cells assessed as cell growth at 10^-7 M incubated for 48 hrs by sulforhodamine B assay; conditions: HT-29, 48 h, read-out: Activity
[3] = Growth inhibition of human LOXIMVI cells assessed as cell growth at 10^-6 M incubated for 48 hrs by sulforhodamine B assay; conditions: LOX IMVI, read-out: Activity
NCI-H322M [4] = assay: Growth inhibition of human NCI-H322M cells incubated for 48 hrs by sulforhodamine B assay
Summary of the method: (§2)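 Cells were plated at 5,000–40,000 per well according to doubling time and preincubated 24 h at 37 °C in 5% CO2; time-zero plates were then TCA-fixed. Five concentrations (10-fold or ½-log dilutions, DMSO stock) were incubated 48 h. Cells were TCA-fixed, stained with 0.4% SRB and read at 515 nm. GI50 was taken where [(Ti−Tz)/(C−Tz)]×100 = 50.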

[5] = Growth inhibition of human SF539 cells assessed as cell growth at 10^-6 M incubated for 48 hrs by sulforhodamine B assay; conditions: SF-539, 48 h, read-out: Activity
A498 [6] = assay: Growth inhibition of human A498 cells assessed as cell growth at 10^-5 M incubated for 48 hrs by sulforhodamine B assay; conditions: A498, 48 h, read-out: Activity
Summary of the method: (§3)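 Five-dose assay: five concentrations from 10-fold or ½-log serial dilutions. Cells are plated at 5,000–40,000 per well according to doubling time, grown 24 h, then exposed 48 h at 37 °C, 5% CO₂. Fixed with cold 50% TCA (final addition) for 60 min at 4 °C and stained with 0.4% SRB in 1% acetic acid. Bound dye is solubilized in 10 mM Tris base and read at 515 nm. GI₅₀ is where [(Ti−Tz)/(C−Tz)]×100 = 50, with a time-zero plate as Tz.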

[7] = Growth inhibition of human RPMI8226 cells assessed as cell growth at 10^-5 M incubated for 48 hrs by sulforhodamine B assay; conditions: RPMI-8226, 48 h, read-out: Activity
SR = assay: Growth inhibition of human SR cells assessed as cell growth at 10^-4 M incubated for 48 hrs by sulforhodamine B assay; conditions: read-out: Activity
EKVX = assay: Growth inhibition of human EKVX cells incubated for 48 hrs by sulforhodamine B assay; summary of the method: as §1
HT-29 [8] = assay: Growth inhibition of human HT-29 cells assessed as cell growth at 10^-6 M incubated for 48 hrs by sulforhodamine B assay; conditions: HT-29, 48 h, read-out: Activity
[9] = Growth inhibition of human SF295 cells assessed as cell growth at 10^-7 M incubated for 48 hrs by sulforhodamine B assay; conditions: SF-295, 48 h, read-out: Activity
MDA-MB-435 = assay: Growth inhibition of human MDA-MB-435 cells assessed as cell growth at 10^-7 M incubated for 48 hrs by sulforhodamine B assay; conditions: MDA-MB-435, 48 h, read-out: Activity
[10] = Growth inhibition of human RXF393 cells assessed as cell growth at 10^-4 M incubated for 48 hrs by sulforhodamine B assay; conditions: RXF 393, 48 h, read-out: Activity
[11] = Growth inhibition of human UACC62 cells assessed as cell growth at 10^-7 M incubated for 48 hrs by sulforhodamine B assay; conditions: UACC-62, 48 h, read-out: Activity
A498 [12] = assay: Growth inhibition of human A498 cells assessed as cell growth at 10^-7 M incubated for 48 hrs by sulforhodamine B assay; conditions: A498, 48 h, read-out: Activity; summary of the method: as §3
[13] = Growth inhibition of human UACC62 cells incubated for 48 hrs by sulforhodamine B assay; conditions: UACC-62, 48 h; summary of the method: as §2
[14] = Growth inhibition of human COLO205 cells assessed as cell growth at 10^-7 M incubated for 48 hrs by sulforhodamine B assay; conditions: COLO 205, 48 h, read-out: Activity; summary of the method: as §1
KM12 = assay: Growth inhibition of human KM12 cells incubated for 48 hrs by sulforhodamine B assay; conditions: KM12, 48 h; summary of the method: as §2
[15] = Growth inhibition of human MOLT4 cells assessed as cell growth at 10 uM incubated for 48 hrs by sulforhodamine B assay; conditions: MOLT-4, 48 h, read-out: Activity
SK-MEL-28 = assay: Growth inhibition of human SK-MEL-28 cells assessed as cell growth at 10 uM incubated for 48 hrs by sulforhodamine B assay; conditions: SK-MEL-28, 48 h, read-out: Activity
[16] = Growth inhibition of human OVCAR5 cells assessed as cell growth at 10^-8 M incubated for 48 hrs by sulforhodamine B assay; conditions: OVCAR-5, 48 h, read-out: Activity
NCI-H322M [17] = assay: Growth inhibition of human NCI-H322M cells assessed as cell growth at 10^-4 M incubated for 48 hrs by sulforhodamine B assay; conditions: read-out: Activity
[18] = Growth inhibition of human SNB19 cells assessed as cell growth at 10^-5 M incubated for 48 hrs by sulforhodamine B assay; conditions: SNB-19, 48 h, read-out: Activity
NCI-H460 = assay: Growth inhibition of human NCI-H460 cells assessed as cell growth at 10 uM incubated for 48 hrs by sulforhodamine B assay; conditions: NCI-H460, 48 h, read-out: Activity
[19] = Growth inhibition of human SF295 cells assessed as cell growth at 10^-6 M incubated for 48 hrs by sulforhodamine B assay; conditions: SF-295, 48 h, read-out: Activity
[20] = Growth inhibition of human MOLT4 cells assessed as cell growth at 10^-5 M incubated for 48 hrs by sulforhodamine B assay; conditions: MOLT-4, 48 h, read-out: Activity
[21] = Growth inhibition of human BT549 cells assessed as cell growth at 10^-6 M incubated for 48 hrs by sulforhodamine B assay; conditions: BT-549, 48 h, read-out: Activity; summary of the method: as §3
Malme-3M = assay: Growth inhibition of human MALME-3M cells assessed as cell growth at 10^-4 M incubated for 48 hrs by sulforhodamine B assay; conditions: read-out: Activity
[22] = read-out: LC50 (the source's name)
[23] = read-out: pLC50 (the source's name) (converted)

c1ccc(-c2nc(Nc3ccc(-c4nc5ccccc5[nH]4)cc3)nc(N3CCOCC3)n2)cc1
growth at 0.01 µM [1]: 91% | growth at 0.1 µM (HT-29 [2]): 108% | growth at 1 µM [3]: 29% | GI50 (NCI-H322M [4]; read-out: GI50): 1.65 µM | CC50 (NCI-H322M [4]; [22]): 6.67 µM | TGI (NCI-H322M [4]; read-out: TGI): 3.31 µM | GI50 (NCI-H322M [4]; read-out: pGI50 (converted)): 1.66 µM | CC50 (NCI-H322M [4]; [23]): 6.61 µM | TGI (NCI-H322M [4]; read-out: pTGI (converted)): 3.31 µM | growth at 1 µM [5]: 74% | growth at 10 µM (A498 [6]): -76% | growth at 10 µM [7]: -32% | growth at 100 µM (SR): -28% | GI50 (EKVX; read-out: GI50): 1.59 µM | LC50 (EKVX; read-out: LC50): 7.33 µM | TGI (EKVX; read-out: TGI): 3.42 µM | GI50 (EKVX; read-out: pGI50 (converted)): 1.58 µM | LC50 (EKVX; read-out: pLC50 (converted)): 7.41 µM | TGI (EKVX; read-out: pTGI (converted)): 3.39 µM | growth at 1 µM (HT-29 [8]): 36% | growth at 0.1 µM [9]: 101% | growth at 0.1 µM (MDA-MB-435): 101% | growth at 100 µM [10]: -61% | growth at 0.1 µM [11]: 97% | growth at 0.1 µM (A498 [12]): 84% | GI50 ([13]; read-out: GI50): 1.66 µM | CC50 [13, 22]: 7.29 µM | TGI ([13]; read-out: TGI): 3.48 µM | GI50 ([13]; read-out: pGI50 (converted)): 1.66 µM | CC50 [13, 23]: 7.24 µM | TGI ([13]; read-out: pTGI (converted)): 3.47 µM | growth at 0.1 µM [14]: 91% | GI50 (KM12; read-out: GI50): 1.62 µM | CC50 (KM12; [22]): 6.3 µM | TGI (KM12; read-out: TGI): 3.19 µM | GI50 (KM12; read-out: pGI50 (converted)): 1.62 µM | CC50 (KM12; [23]): 6.31 µM | TGI (KM12; read-out: pTGI (converted)): 3.16 µM | growth at 10 µM [15]: -37.8% | growth at 10 µM (SK-MEL-28): -82.8% | growth at 0.01 µM [16]: 90% | growth at 100 µM (NCI-H322M [17]): -62% | growth at 10 µM [18]: -53% | growth at 10 µM (NCI-H460): -67.2% | growth at 1 µM [19]: 64% | growth at 10 µM [20]: -53% | growth at 1 µM [21]: 100% | growth at 100 µM (Malme-3M): -54%

Fc1ccc(-c2nc(Nc3ccc(-c4nc5ccccc5[nH]4)cc3)nc(N3CCOCC3)n2)cc1
growth at 0.01 µM [1]: 94% | growth at 0.1 µM (HT-29 [2]): 96% | growth at 1 µM [3]: 91% | GI50 (NCI-H322M [4]; read-out: GI50): 3.62 µM | CC50 (NCI-H322M [4]; [22]): > 100 µM | TGI (NCI-H322M [4]; read-out: TGI): > 100 µM | GI50 (NCI-H322M [4]; read-out: pGI50 (converted)): 3.63 µM | CC50 (NCI-H322M [4]; [23]): > 100 µM | TGI (NCI-H322M [4]; read-out: pTGI (converted)): > 100 µM | growth at 1 µM [5]: 80% | growth at 10 µM (A498 [6]): -60% | growth at 10 µM [7]: -17% | growth at 100 µM (SR): 1% | GI50 (EKVX; read-out: GI50): 2.6 µM | LC50 (EKVX; read-out: LC50): > 100 µM | TGI (EKVX; read-out: TGI): > 100 µM | GI50 (EKVX; read-out: pGI50 (converted)): 2.63 µM | LC50 (EKVX; read-out: pLC50 (converted)): > 100 µM | TGI (EKVX; read-out: pTGI (converted)): > 100 µM | growth at 1 µM (HT-29 [8]): 96% | growth at 0.1 µM [9]: 94% | growth at 0.1 µM (MDA-MB-435): 102% | growth at 100 µM [10]: -35% | growth at 0.1 µM [11]: 91% | growth at 0.1 µM (A498 [12]): 83% | GI50 ([13]; read-out: GI50): 1.7 µM | TGI ([13]; read-out: TGI): 3.56 µM | GI50 ([13]; read-out: pGI50 (converted)): 1.7 µM | TGI ([13]; read-out: pTGI (converted)): 3.55 µM | growth at 0.1 µM [14]: 99% | GI50 (KM12; read-out: GI50): 2.06 µM | CC50 (KM12; [22]): > 100 µM | TGI (KM12; read-out: TGI): 5.69 µM | GI50 (KM12; read-out: pGI50 (converted)): 2.04 µM | CC50 (KM12; [23]): > 100 µM | TGI (KM12; read-out: pTGI (converted)): 5.62 µM | growth at 10 µM [15]: 1.78% | growth at 10 µM (SK-MEL-28): -34% | growth at 0.01 µM [16]: 93% | growth at 100 µM (NCI-H322M [17]): 9% | growth at 10 µM [18]: 15% | growth at 10 µM (NCI-H460): 0.13% | growth at 1 µM [19]: 72% | growth at 10 µM [20]: -23% | growth at 1 µM [21]: 83% | growth at 100 µM (Malme-3M): -58%
